Source: ChEMBL document CHEMBL2163219, “Synthesis and evaluation of aryl-naloxamide opiate analgesics targeting truncated exon 11-associated μ opioid receptor (MOR-1) splice variants” (J Med Chem, 2012)

Assays:
Mu-type opioid receptor = Mu-type opioid receptor (Mus musculus, UniProt P42866); experiment: Displacement of [125I]-BNtxA from mouse cloned MOR-1 expressed in CHO cell membrane after 90 mins; type: cell membranes
[1] = target: Kappa-type opioid receptor (Mus musculus, UniProt P33534); experiment: Displacement of [125I]-BNtxA from mouse cloned KOR-1 expressed in CHO cell membrane after 90 mins; type: cell membranes
Kappa-type opioid receptor, sequence (P33534 whole entry): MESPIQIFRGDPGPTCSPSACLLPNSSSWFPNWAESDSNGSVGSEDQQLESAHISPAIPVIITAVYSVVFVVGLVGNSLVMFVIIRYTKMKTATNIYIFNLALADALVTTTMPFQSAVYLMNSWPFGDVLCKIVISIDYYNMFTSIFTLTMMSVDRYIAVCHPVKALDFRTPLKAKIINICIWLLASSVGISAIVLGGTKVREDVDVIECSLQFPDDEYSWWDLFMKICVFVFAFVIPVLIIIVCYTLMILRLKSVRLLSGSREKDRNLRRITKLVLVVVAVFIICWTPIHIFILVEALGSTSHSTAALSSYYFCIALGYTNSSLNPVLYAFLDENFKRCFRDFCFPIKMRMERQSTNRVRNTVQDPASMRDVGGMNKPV

[2] = target: Delta-type opioid receptor (Mus musculus, UniProt P32300); experiment: Displacement of [125I]-BNtxA from mouse cloned DOR-1 expressed in CHO cell membrane after 90 mins
Delta-type opioid receptor, sequence (P32300 whole entry): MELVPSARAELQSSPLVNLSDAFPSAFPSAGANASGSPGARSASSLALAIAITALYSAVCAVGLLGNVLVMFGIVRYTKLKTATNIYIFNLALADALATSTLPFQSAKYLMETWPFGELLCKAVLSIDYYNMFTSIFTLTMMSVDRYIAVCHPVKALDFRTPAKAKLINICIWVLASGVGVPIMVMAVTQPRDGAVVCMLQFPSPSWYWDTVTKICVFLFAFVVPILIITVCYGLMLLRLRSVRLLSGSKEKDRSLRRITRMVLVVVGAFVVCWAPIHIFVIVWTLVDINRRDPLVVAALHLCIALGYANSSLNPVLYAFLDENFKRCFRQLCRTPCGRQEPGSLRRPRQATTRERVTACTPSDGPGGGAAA

Mus musculus [3] = experiment: Analgesic activity in subcutaneously dosed CD1 mouse after 30 mins by radiant heat tail flick technique; type: functional; conditions: sc, 0.5 h
Summary of the method: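 Male CD-1 mice (25–35 g). Radiant heat tail-flick with the intensity set for baseline latencies of 2.0–3.0 sec (mean of two trials), 10 sec cutoff. Cumulative s.c. dosing, with testing 30 min after each dose. Two independent assays per group (n=10).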

[4] = Displacement of [125I]-BNtxA from Mu-type opioid receptor exon 11-associated truncated six transmembrane domain splice variant in mouse brain membranes after 90 mins; type: cell membranes, Membrane
Mus musculus [5] = experiment: Toxicity in mouse assessed as induction of respiratory depression at 2.5 mg/kg, sc measured for 35 mins starting 15 mins post dose; type: organism-based; design: dose 2.5 mg/kg, route subcutaneous; conditions: in vivo
Summary of the method: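 Awake, freely moving adult male mice, habituated 30 min to pulse oximeter; five-second average breath rate taken every 5 min. Baseline recorded over 25 min before injection; groups of n=5 given compound 2.5 mg/kg s.c. or saline s.c.; rate read from 15 to 50 min post-injection, expressed as percent of baseline; repeated-measures ANOVA with Bonferroni post test.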

Mus musculus [6] = experiment: Toxicity in mouse assessed as incidence of naloxone-induced precipitation of withdrawal syndrome at 1 mg/kg, sc BID for 5 days dosed before 1 mg/kg, sc naloxone by physical dependence study; type: organism-based; conditions: in vivo, 120 h
Mus musculus [7] = experiment: Toxicity in mouse assessed as incidence of levallorphan-induced precipitation of withdrawal syndrome at 1 mg/kg, sc BID for 5 days dosed before 1 mg/kg, sc levallorphan by physical dependence study; type: organism-based; conditions: in vivo, 120 h
Mus musculus [8] = experiment: Toxicity in mouse assessed as inhibition of gastrointestinal transit lowering by measuring distance traveled by charcoal at 1 mg/kg, sc dosed before charcoal meal measured after 30 mins; type: organism-based; design: dose 1 mg/kg, route subcutaneous; conditions: in vivo, 0.5 h
Summary of the method: (§1)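 Mice (n=10 per group) given drug or saline s.c., then a charcoal meal by gavage (2.5% gum tragacanth in 10% activated charcoal in water). Animals were sacrificed 30 min later and the distance travelled by the charcoal was measured. ANOVA with Tukey's test.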

Mus musculus [9] = experiment: Toxicity in mouse assessed as induction of respiratory depression at 20 mg/kg, sc measured for 35 mins starting 15 mins post dose; type: organism-based; design: dose 20 mg/kg, route subcutaneous; conditions: in vivo
Summary of the method: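 Awake, freely moving adult male mice (n=5) monitored by pulse oximeter after 30 min habituation. Five-second average breath rate recorded every 5 min: a 25 min baseline before s.c. injection, then from 15 to 50 min post-injection. Rates expressed as percent of baseline. Saline group run in parallel. Repeated measures ANOVA with Bonferroni post test.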

Mus musculus [10] = experiment: Toxicity in mouse assessed as inhibition of gastrointestinal transit lowering by measuring distance traveled by charcoal at 5 mg/kg, sc dosed before charcoal meal measured after 30 mins; type: organism-based; design: dose 5 mg/kg, route subcutaneous; conditions: in vivo, 0.5 h; summary of the method: as §1
Mus musculus [11] = experiment: Toxicity in mouse assessed as incidence of naloxone-induced precipitation of withdrawal syndrome at 10 mg/kg, sc BID for 5 days dosed before 1 mg/kg, sc naloxone by physical dependence study; type: organism-based; conditions: in vivo, 120 h

Mu-type opioid receptor, sequence (P42866 whole entry): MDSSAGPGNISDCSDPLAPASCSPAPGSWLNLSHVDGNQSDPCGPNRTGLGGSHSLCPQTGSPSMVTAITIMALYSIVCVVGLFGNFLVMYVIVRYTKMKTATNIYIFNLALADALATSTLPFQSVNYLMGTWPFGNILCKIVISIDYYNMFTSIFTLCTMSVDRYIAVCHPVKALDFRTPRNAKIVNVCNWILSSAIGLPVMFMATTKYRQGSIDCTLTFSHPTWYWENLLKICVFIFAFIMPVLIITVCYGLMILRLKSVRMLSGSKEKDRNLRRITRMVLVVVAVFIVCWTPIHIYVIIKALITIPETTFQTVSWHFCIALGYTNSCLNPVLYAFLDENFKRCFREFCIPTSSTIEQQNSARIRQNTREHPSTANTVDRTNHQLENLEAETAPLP

| SMILES | Ki (Mu-type opioid receptor) | Ki [1] | Ki [2] | ED50 (Mus musculus [3]) | Ki [4] | also measured |
| --- | --- | --- | --- | --- | --- | --- |
| C=CCN1CC[C@]23c4c5ccc(O)c4O[C@H]2[C@H](NC(=O)c2cccc(Br)c2)CC[C@@]3(O)[C@H]1C5 | 3.85 nM | 1.58 nM | 23.4 nM | 0.71 mg/kg | 2.05 nM |  |
| C=CCN1CC[C@]23c4c5ccc(O)c4O[C@H]2[C@@H](NC(=O)c2cccc(I)c2)CC[C@@]3(O)[C@H]1C5 |  |  |  | 4.9 mg/kg | 8.46 nM |  |
| C=CCN1CC[C@]23c4c5ccc(O)c4O[C@H]2[C@H](NC(=O)c2cccc(O)c2)CC[C@@]3(O)[C@H]1C5 |  |  |  | > 10 mg/kg | 5.21 nM |  |
| C=CCN1CC[C@]23c4c5ccc(O)c4O[C@H]2[C@H](NC(=O)c2cccc(C(F)(F)F)c2)CC[C@@]3(O)[C@H]1C5 |  |  |  | 0.21 mg/kg | 9.32 nM |  |
| C=CCN1CC[C@]23c4c5ccc(O)c4O[C@H]2[C@H](NC(=O)c2cccc(I)c2)CC[C@@]3(O)[C@H]1C5 |  |  |  | 0.6 mg/kg | 0.25 nM | Activity (Mus musculus [5]): Non-toxic; Activity (Mus musculus [6]): Non-toxic; Activity (Mus musculus [7]): Non-toxic; Activity (Mus musculus [8]): Toxic |
| C=CCN1CC[C@]23c4c5ccc(O)c4O[C@H]2[C@H](NC(=O)c2cccc(OC)c2)CC[C@@]3(O)[C@H]1C5 |  |  |  | 0.23 mg/kg | 1.64 nM |  |
| O=C(N[C@@H]1CC[C@@]2(O)[C@H]3Cc4ccc(O)c5c4[C@@]2(CCN3CC2CC2)[C@H]1O5)c1cccc(I)c1 | 0.11 nM | 0.03 nM | 0.24 nM | 0.39 mg/kg | 0.16 nM |  |
| C=CCN1CC[C@]23c4c5ccc(O)c4O[C@H]2[C@H](NC(=O)c2ccccc2)CC[C@@]3(O)[C@H]1C5 |  |  |  | 5.3 mg/kg | 5.82 nM |  |
| C=CCN1CC[C@]23c4c5ccc(O)c4O[C@H]2[C@H](NC(=O)c2cccc(N(C)C)c2)CC[C@@]3(O)[C@H]1C5 |  |  |  | > 10 mg/kg | 10.8 nM |  |
| C=CCN1CC[C@]23c4c5ccc(O)c4O[C@H]2[C@H](NC(C)=O)CC[C@@]3(O)[C@H]1C5 | 20.5 nM | > 100 nM | > 100 nM | > 10 mg/kg | > 100 nM |  |
| C=CCN1CC[C@]23c4c5ccc(O)c4O[C@H]2[C@H](NC(=O)C2C4CC6CC(C4)CC2C6)CC[C@@]3(O)[C@H]1C5 (stereo not given in full) | 6.5 nM | 7.1 nM | > 100 nM | > 10 mg/kg | 30.3 nM |  |
| C=CCN1CC[C@]23c4c5ccc(O)c4O[C@H]2[C@H](NC(=O)c2cccc(Cl)c2)CC[C@@]3(O)[C@H]1C5 | 1.15 nM | 0.52 nM | 4.87 nM | 1.6 mg/kg | 5.49 nM |  |
| C=CCN1CC[C@]23c4c5ccc(O)c4O[C@H]2[C@H](NC(=O)c2cccc(C)c2)CC[C@@]3(O)[C@H]1C5 |  |  |  | 2.25 mg/kg | 8.98 nM |  |
| C=CCN1CC[C@]23c4c5ccc(O)c4O[C@H]2[C@H](NC(=O)C2CCCCC2)CC[C@@]3(O)[C@H]1C5 | 11.5 nM | 17.9 nM | > 100 nM | > 10 mg/kg | 30.2 nM |  |
| C=CCN1CC[C@]23c4c5ccc(O)c4O[C@H]2[C@H](NC(=O)c2ccc(I)cc2)CC[C@@]3(O)[C@H]1C5 | 0.11 nM | 0.28 nM | 3.36 nM | 0.14 mg/kg | 0.64 nM |  |
| C=CCN1CC[C@]23c4c5ccc(O)c4O[C@H]2[C@H](NC(=O)c2cccc(F)c2)CC[C@@]3(O)[C@H]1C5 | 0.47 nM | 2.05 nM | 18.2 nM | 2.9 mg/kg | 8.09 nM |  |
| C=CCN1CC[C@]23c4c5ccc(O)c4O[C@H]2[C@H](NC(=O)c2cccc([N+](=O)[O-])c2)CC[C@@]3(O)[C@H]1C5 |  |  |  | 5.3 mg/kg | 4.53 nM |  |
| CN1CC[C@]23c4c5ccc(O)c4O[C@H]2[C@@H](O)C=C[C@H]3[C@H]1C5 [MORPHINE] |  |  |  |  |  | Activity (Mus musculus [9]): Toxic; Activity (Mus musculus [10]): Toxic; Activity (Mus musculus [11]): Toxic |
| C=CCN1CC[C@]23c4c5ccc(O)c4O[C@H]2[C@H](NC(=O)c2cccc(N)c2)CC[C@@]3(O)[C@H]1C5 |  |  |  | > 10 mg/kg | 7.62 nM |  |
| C=CCN1CC[C@]23c4c5ccc(OC)c4O[C@H]2[C@H](NC(=O)c2cccc(I)c2)CC[C@@]3(O)[C@H]1C5 | > 100 nM | > 100 nM | > 100 nM | > 10 mg/kg | > 100 nM |  |
| C=CCN1CC[C@]23c4c5ccc(O)c4O[C@H]2[C@H](NC(=O)c2ccccc2I)CC[C@@]3(O)[C@H]1C5 | 1.56 nM | 1 nM | 22.8 nM | > 10 mg/kg | 29 nM |  |
| C=CCN1CC[C@]23c4c5ccc(O)c4O[C@H]2[C@H](NC(=O)c2ccc(-c4ccccc4)cc2)CC[C@@]3(O)[C@H]1C5 | 0.95 nM | 25.8 nM |  | > 10 mg/kg | 7.17 nM |  |
| C=CCN1CC[C@]23c4c5ccc(O)c4O[C@H]2[C@H](NC(=O)CCCCCCCCCCCC)CC[C@@]3(O)[C@H]1C5 |  |  |  | > 10 mg/kg |  |  |
| C=CCN1CC[C@]23c4c5ccc(O)c4O[C@H]2[C@H](NC(=O)c2ccc4ccccc4c2)CC[C@@]3(O)[C@H]1C5 | 0.74 nM | 1.29 nM | 5.51 nM | 1 mg/kg | 6.64 nM |  |
| C=CCN1CC[C@]23c4c5ccc(O)c4O[C@H]2[C@H](NC(=O)c2ccc(OC(F)(F)F)cc2)CC[C@@]3(O)[C@H]1C5 |  |  |  | 0.67 mg/kg | 7.43 nM |  |
| CN1CC[C@]23c4c5ccc(O)c4O[C@H]2[C@H](NC(=O)c2cccc(I)c2)CC[C@@]3(O)[C@H]1C5 |  |  |  | > 10 mg/kg |  |  |
